Assay results taken from ChEMBL document CHEMBL1123853, “A novel class of cardiotonics. Synthesis and pharmacological properties of [4-(substituted-amino)phenyl]pyridazinones and related derivatives” (1987).

Columns and labels:
Canis familiaris [1] = experiment: Inotropic activity determined by evaluating the % change in Systolic Blood Pressure (SBP) at a dose of 300 ug/kg administered intravenously […]; assay type: functional, Canis lupus familiaris, Muscle tissue
Method in brief: (§1)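 Mongrel dogs of either sex, 7–15 kg, anesthetized with sodium pentobarbital (30 mg/kg iv), open-chest, intubated and ventilated on room air. Compounds given intravenously. A femoral artery catheter with pressure transducer recorded SBP and DBP. dP/dtmax, right ventricular contractile force, cardiac output and heart rate were also recorded, as % change at each iv dose.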

Canis familiaris [2] = experiment: Inotropic activity determined by evaluating the % change in Heart Rate (HR) at a dose of 1000 ug/kg administered intravenously […]; assay type: functional, Canis lupus familiaris; method in brief: as §1
Canis familiaris [3] = species: Canis familiaris; experiment: Positive inotropic in the isolated papillary muscle of the dog.; assay type: functional, Canis lupus familiaris
Method in brief: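 Right ventricular anterior papillary muscle with septum, from mongrel dogs (7–12 kg, pentobarbital 30 mg/kg iv). It was perfused at about 100 mmHg via the septal artery with blood from a heparinized donor dog and paced at 120/min (1 ms pulses, about 1.5× threshold). Isometric tension was recorded. Saline solutions were injected intra-arterially, with amrinone as reference. ED15 (15% rise in developed tension) was taken from log dose-response curves. Results are mean ± SEM (n = 7) or mean ± range (n = 2).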

Canis familiaris [4] = experiment: 0 Inotropic activity determined by evaluating the % change in Systolic Blood Pressure (SBP) at a dose of 1000 ug/kg administered intravenously […]; assay type: functional, Canis lupus familiaris; method in brief: as §1
Canis familiaris [5] = experiment: Inotropic activity determined by evaluating the % change in contractile force (CF) of right ventricle at a dose of 1000 ug/kg administered intravenously […]; assay type: functional, Canis lupus familiaris, Heart right ventricle; method in brief: as §1
Canis familiaris [6] = experiment: Inotropic activity determined by evaluating the maximum rate of rise in left ventricular pressure at a dose of 300 ug/kg administered intravenously […]; assay type: functional, Canis lupus familiaris, Muscle tissue; method in brief: as §1
Canis familiaris [7] = experiment: Inotropic activity determined by evaluating the % change in Diastolic Blood Pressure (DBP) at a dose of 300 ug/kg administered intravenously […]; assay type: functional, Canis lupus familiaris; method in brief: as §1
Canis familiaris [8] = experiment: Inotropic activity determined by evaluating the % change in contractile force (CF) of right ventricle at a dose of 300 ug/kg administered intravenously […]; assay type: functional, Canis lupus familiaris, Heart right ventricle; method in brief: as §1
Canis familiaris [9] = experiment: Inotropic activity determined by evaluating the % change in Diastolic Blood Pressure (DBP) at a dose of 1000 ug/kg administered intravenously […]; assay type: functional, Canis lupus familiaris; method in brief: as §1
Canis familiaris [10] = experiment: Inotropic activity determined by evaluating the % change in Cardiac out put (CO)at a dose of 1000 ug/kg administered intravenously […]; assay type: functional, Canis lupus familiaris; method in brief: as §1
Canis familiaris [11] = species: Canis familiaris; experiment: Positive inotropic activity determined in the […](that produced 30% increase in dose- response curves [dP/dt(max)]); assay type: functional; details: Canis lupus familiaris
Method in brief: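 In the anesthetized open-chest dog (mongrel, 7–15 kg, pentobarbital 30 mg/kg iv, ventilated on room air), compounds were given intravenously and LV dP/dtmax was recorded. The dose giving a 30% rise in dP/dtmax was read from the dose-response curves. Results are mean ± SEM (n = 3) or mean ± range (n = 2).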

Canis familiaris [12] = experiment: Inotropic activity determined by evaluating the % change in Cardiac out put (CO)at a dose of 300 ug/kg administered intravenously […]; assay type: functional, Canis lupus familiaris; method in brief: as §1
Canis familiaris [13] = experiment: Inotropic activity determined by evaluating the % change in Heart Rate (HR) at a dose of 300 ug/kg administered intravenously […]; assay type: functional, Canis lupus familiaris, Muscle tissue; method in brief: as §1
Canis familiaris [14] = experiment: Inotropic activity determined by evaluating the maximum rate of rise in left ventricular pressure at a dose of 1000 ug/kg administered intravenously […]; assay type: functional, Canis lupus familiaris, Muscle tissue; method in brief: as §1
Canis familiaris [15] = experiment: Inotropic activity determined by evaluating the % change in contractile force (CF) of right ventricle at a dose of 100 ug/kg administered intravenously […]; assay type: functional, Canis lupus familiaris, Heart right ventricle; method in brief: as §1
Canis familiaris [16] = experiment: Inotropic activity determined by evaluating the % change in Heart Rate (HR) at a dose of 100 ug/kg administered intravenously […]; assay type: functional, Canis lupus familiaris; method in brief: as §1
Canis familiaris [17] = experiment: Inotropic activity determined by evaluating the % change in Diastolic Blood Pressure (DBP) at a dose of 100 ug/kg administered intravenously […]; assay type: functional, Canis lupus familiaris; method in brief: as §1
Canis familiaris [18] = experiment: Inotropic activity determined by evaluating the % change in Systolic Blood Pressure (SBP) at a dose of 100 ug/kg administered intravenously […]; assay type: functional, Canis lupus familiaris, Muscle tissue; method in brief: as §1
Canis familiaris [19] = experiment: Inotropic activity determined by evaluating the % change in Systolic Blood Pressure (SBP) at a dose of 1000 ug/kg administered intravenously […]; assay type: functional, Canis lupus familiaris, Muscle tissue; method in brief: as §1
Canis familiaris [20] = experiment: Inotropic activity determined by evaluating the maximum rate of rise in left ventricular pressure at a dose of 100 ug/kg administered intravenously […]; assay type: functional, Canis lupus familiaris, Muscle tissue; method in brief: as §1
Canis familiaris [21] = experiment: Inotropic activity determined by evaluating the % change in Cardiac out put (CO)at a dose of 100 ug/kg administered intravenously […]; assay type: functional, Canis lupus familiaris; method in brief: as §1

SMILES	Change of SBP (Canis familiaris [1])	Change of HR (Canis familiaris [2])	ED15 (Canis familiaris [3])	Change of CF (Canis familiaris [5])	dP/dt (Canis familiaris [6])	Change of DBP (Canis familiaris [7])	Change of CF (Canis familiaris [8])	Change of DBP (Canis familiaris [9])	Change of CO (Canis familiaris [10])	ED30 (Canis familiaris [11])	Change of CO (Canis familiaris [12])	Change of HR (Canis familiaris [13])	dP/dt (Canis familiaris [14])	other results
Cc1cc(O)nnc1-c1ccc(Nc2ccncc2)cc1.Cl	0.5%	5.8%	165 µg	10.5%	-2.2%	-0.3%	-1.1%	1.4%	7.6%	> 1 mg/kg	9.6%	-1.3%	6.2%	Change of SBP (Canis familiaris [4]): 1.9%
Nc1cc(-c2ccncc2)c[nH]c1=O [INAMRINONE]	-2.7%	8.1%	200 µg	79.7%	22.3%	-4.1%	22.4%	-14.1%	36.5%	0.472 mg/kg	15.6%	3.8%	54.8%	Change of CF (Canis familiaris [15]): 6.5%; Change of HR (Canis familiaris [16]): 1.2%; Change of DBP (Canis familiaris [17]): -4.7%; Change of SBP (Canis familiaris [18]): -5%; Change of SBP (Canis familiaris [19]): -5.5%; dP/dt (Canis familiaris [20]): 6.7%; Change of CO (Canis familiaris [21]): 1.9%
